# Experimental data as given in ChEMBL document CHEMBL4049388, “Facile and efficient access to Androsten-17-(1',3',4')-pyrazoles and Androst-17β-(1',3',4')-pyrazoles via Vilsmeier reagents, and their antiproliferative activity evaluation in vitro” (Eur J Med Chem, 2017).
# Calls of active or inactive are those of the source. The rule behind the calls is not given here.
# Key:
# A549 [1] = experiment: Cytotoxicity against human A549 cells after 72 hrs by SRB assay; format: functional, cell-based; settings: A549, 72 h
# How it was run: (§1)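 SRB assay on 293T, A549, Hela and MCF-7 cells, with cisplatin as reference control. IC50 calculated for each compound from triplicate assays.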
# HeLa [2] = experiment: Induction of apoptosis in human HeLa cells assessed as total cells at viable stage at 2.5 uM after 24 hrs by Annexin-V-FITC/propidium iodide staining based flow cytometry (reference value: 96.16%); format: functional
# How it was run: (§2)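 Hela cells seeded at 10^6 per well and stabilized 24 h at 37 °C, 5% CO2. Then treated 24 h at 2.5, 5.0 or 7.5 μM, DMSO negative control. Cells washed in cold PBS, resuspended at 1×10^6 cells/mL in cold binding buffer, stained with annexin V-FITC then PI for 15 min in dark, analysed by flow cytometry.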
# HeLa [3] = experiment: Induction of apoptosis in human HeLa cells assessed as gated cells at viable stage at 2.5 uM after 24 hrs by Annexin-V-FITC/propidium iodide staining based flow cytometry (reference value: 99.88%); format: functional; how it was run: as §2
# HeLa [4] = experiment: Cell cycle arrest in human HeLa cells assessed as accumulation at S phase at 2.5 uM after 24 hrs by propidium iodide staining based flow cytometry (reference value: 18.92%); format: functional
# HeLa [5] = experiment: Induction of apoptosis in human HeLa cells assessed as gated cells at necrotic stage at 2.5 uM after 24 hrs by Annexin-V-FITC/propidium iodide staining based flow cytometry (reference value: 0.05%); format: functional; how it was run: as §2
# HeLa [6] = experiment: Induction of apoptosis in human HeLa cells assessed as gated cells at early apoptotic stage at 7.5 uM after 24 hrs by Annexin-V-FITC/propidium iodide staining based flow cytometry (reference value: 0.04%); format: functional; how it was run: as §2
# HeLa [7] = experiment: Induction of apoptosis in human HeLa cells assessed as gated cells at necrotic stage at 5 uM after 24 hrs by Annexin-V-FITC/propidium iodide staining based flow cytometry (reference value: 0.05%); format: functional; how it was run: as §2
# HeLa [8] = experiment: Induction of apoptosis in human HeLa cells assessed as total cells at early apoptotic stage at 2.5 uM after 24 hrs by Annexin-V-FITC/propidium iodide staining based flow cytometry (reference value: 0.04%); format: functional; how it was run: as §2
# HeLa [9] = experiment: Cell cycle arrest in human HeLa cells assessed as accumulation at G1 phase at 7.5 uM after 24 hrs by propidium iodide staining based flow cytometry (reference value: 56.72%); format: functional
# HeLa [10] = experiment: Induction of apoptosis in human HeLa cells assessed as gated cells at early apoptotic stage at 2.5 uM after 24 hrs by Annexin-V-FITC/propidium iodide staining based flow cytometry (reference value: 0.04%); format: functional; how it was run: as §2
# A549 [11] = experiment: Cytotoxicity against human A549 cells assessed as growth inhibition at 10 uM after 72 hrs by SRB assay relative to control; format: functional; settings: A549, 72 h, read-out: GI
# How it was run: (§3)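 SRB single-dose screen at 10 μM on 293T, A549, Hela and MCF-7 cells. Results reported as percent inhibitory ratio (mean ± SD).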
# HeLa [12] = experiment: Cell cycle arrest in human HeLa cells assessed as accumulation at G1 phase at 2.5 uM after 24 hrs by propidium iodide staining based flow cytometry (reference value: 56.72%); format: functional
# HeLa [13] = experiment: Induction of apoptosis in human HeLa cells assessed as total cells at viable stage at 7.5 uM after 24 hrs by Annexin-V-FITC/propidium iodide staining based flow cytometry (reference value: 96.16%); format: functional; how it was run: as §2
# HeLa [14] = experiment: Induction of apoptosis in human HeLa cells after 24 hrs by Annexin-V-FITC/propidium iodide staining based flow cytometry; format: functional, cell-based; how it was run: as §2
# HeLa [15] = experiment: Cell cycle arrest in human HeLa cells assessed as accumulation at G2 phase at 7.5 uM after 24 hrs by propidium iodide staining based flow cytometry (reference value: 24.36%); format: functional
# HeLa [16] = experiment: Cell cycle arrest in human HeLa cells assessed as accumulation at S phase at 5 uM after 24 hrs by propidium iodide staining based flow cytometry (reference value: 18.92%); format: functional
# HeLa [17] = experiment: Induction of apoptosis in human HeLa cells assessed as gated cells at early apoptotic stage at 5 uM after 24 hrs by Annexin-V-FITC/propidium iodide staining based flow cytometry (reference value: 0.04%); format: functional; how it was run: as §2
# HEK-293T = experiment: Cytotoxicity against human 293T cells after 72 hrs by SRB assay; format: cell-based; how it was run: as §1
# HeLa [18] = experiment: Induction of apoptosis in human HeLa cells assessed as gated cells at late apoptotic stage at 5 uM after 24 hrs by Annexin-V-FITC/propidium iodide staining based flow cytometry (reference value: 0.03%); format: functional; how it was run: as §2
# HeLa [19] = experiment: Cell cycle arrest in human HeLa cells assessed as accumulation at S phase at 7.5 uM after 24 hrs by propidium iodide staining based flow cytometry (reference value: 18.92%); format: functional
# HeLa [20] = experiment: Induction of apoptosis in human HeLa cells assessed as irregular nucleus at 7.5 uM after 48 hrs by Hoechst 33342 staining based fluorescence microscopic method; format: functional, cell-based
# How it was run: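 Hela cells seeded at 10^6 per well on cover slips and incubated 16 h. Then exposed 48 h at 2.5, 5.0 or 7.5 μM, DMSO negative control. Cells fixed in 4% paraformaldehyde for 15 min, washed in PBS, stained with Hoechst 33342 for 10 min. Nuclear morphology viewed by fluorescence microscopy, ex 350 nm / em 460 nm.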
# HeLa [21] = experiment: Induction of apoptosis in human HeLa cells assessed as total cells at necrotic stage at 7.5 uM after 24 hrs by Annexin-V-FITC/propidium iodide staining based flow cytometry (reference value: 0.05%); format: functional; how it was run: as §2
# HeLa [22] = experiment: Induction of apoptosis in human HeLa cells assessed as gated cells at viable stage at 7.5 uM after 24 hrs by Annexin-V-FITC/propidium iodide staining based flow cytometry (reference value: 99.88%); format: functional; how it was run: as §2
# HeLa [23] = experiment: Induction of apoptosis in human HeLa cells assessed as total cells at necrotic stage at 2.5 uM after 24 hrs by Annexin-V-FITC/propidium iodide staining based flow cytometry (reference value: 0.05%); format: functional; how it was run: as §2
# HeLa [24] = experiment: Induction of apoptosis in human HeLa cells assessed as gated cells at necrotic stage at 7.5 uM after 24 hrs by Annexin-V-FITC/propidium iodide staining based flow cytometry (reference value: 0.05%); format: functional; how it was run: as §2
# HeLa [25] = experiment: Cytotoxicity against human HeLa cells after 72 hrs by SRB assay; format: functional, cell-based; how it was run: as §1
# MCF7 = experiment: Cytotoxicity against human MCF7 cells after 72 hrs by SRB assay; format: functional, cell-based; settings: MCF7, 72 h; how it was run: as §1
# [26] = Cytotoxicity against human 293T cells assessed as growth inhibition at 10 uM after 72 hrs by SRB assay relative to control; format: cell-based; settings: HEK-293T cells, read-out: GI; how it was run: as §3
# HeLa [27] = experiment: Cell cycle arrest in human HeLa cells assessed as accumulation at S phase after 24 hrs by propidium iodide staining based flow cytometry; format: functional
# HeLa [28] = experiment: Induction of apoptosis in human HeLa cells assessed as total cells at late apoptotic stage at 7.5 uM after 24 hrs by Annexin-V-FITC/propidium iodide staining based flow cytometry (reference value: 0.03%); format: functional; how it was run: as §2
# HeLa [29] = experiment: Cell cycle arrest in human HeLa cells assessed as accumulation at G1 phase at 5 uM after 24 hrs by propidium iodide staining based flow cytometry (reference value: 56.72%); format: functional
# HeLa [30] = experiment: Induction of apoptosis in human HeLa cells assessed as total cells at early apoptotic stage at 5 uM after 24 hrs by Annexin-V-FITC/propidium iodide staining based flow cytometry (reference value: 0.04%); format: functional; how it was run: as §2
smiles,measurement,setting,value
CCNCc1cn(-c2ccccc2)nc1C1=CC[C@H]2[C@@H]3CC=C4C[C@@H](O)CC[C@]4(C)[C@H]3CC[C@]12C,IC50,A549 [1],7390 nM
same,Activity,HeLa [2],95.73%
same,Activity,HeLa [3],97.93%
same,Activity,HeLa [4],19.8%
same,Activity,HeLa [5],1.31%
same,Activity,HeLa [6],8.37%
same,Activity,HeLa [7],3.79%
same,Activity,HeLa [8],0.58%
same,Activity,HeLa [9],49.92%
same,Activity,HeLa [10],0.59%
same,inhibition of growth at 10 µM,A549 [11],91.3%
same,Activity,HeLa [12],51.99%
same,Activity,HeLa [13],78.35%
same,Activity,HeLa [14],Dose-dependent effect
same,Activity,HeLa [15],25.31%
same,Activity,HeLa [16],24.34%
same,Activity,HeLa [17],2.41%
same,IC50,HEK-293T,870 nM
same,Activity,HeLa [18],0.36%
same,Activity,HeLa [19],24.77%
same,Activity,HeLa [20],Active
same,Activity,HeLa [21],2.79%
same,Activity,HeLa [22],87.49%
same,Activity,HeLa [23],1.28%
same,Activity,HeLa [24],3.12%
same,IC50,HeLa [25],530 nM
same,IC50,MCF7,2530 nM
same,"inhibition at 72 h, 10 µM",[26],94.2%
same,Activity,HeLa [27],Dose-dependent effect
same,Activity,HeLa [28],0.9%
same,Activity,HeLa [29],53.13%
same,Activity,HeLa [30],2.08%
